Test results: ChEMBL document CHEMBL1240306, “Allosteric inhibitors of Bcr-abl-dependent cell proliferation” (Nat Chem Biol, 2006)
Activity calls are given as the source filed them. The calls are words filed in the database; no cut-off is given here.

Columns and labels:
[1] = target: Tyrosine-protein kinase ABL1 (Homo sapiens) (UniProt P00519); assay: Binding affinity to dephosphorylated human recombinant abl
Outline: (§1)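 Recombinant human abl (1 μg), either Src-phosphorylated or tyrosine phosphatase-treated, incubated 1 h at 4 °C with immobilized GNF-3 resin; after five washes bound protein eluted by boiling in Laemmli buffer and detected by SDS-PAGE/anti-abl immunoblot. Immobilized methyl analogue used as control matrix.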

[2] = target: Tyrosine-protein kinase ABL1 (Homo sapiens) (UniProt P00519); assay: Binding affinity to phosphorylated human recombinant abl; outline: as §1
[3] = Cytotoxic activity against mouse 32D cells transfected with p210 Bcr-abl; type: cell-based
[4] = Cytotoxic activity against mouse 32D Bcr-abl negative cells
[5] = target: Tyrosine-protein kinase ABL1 (Homo sapiens) (UniProt P00519); assay: Displacement of abl from GNF2 resin using affinity chromatography at 1000 uM by competition binding assay

Sequence of Tyrosine-protein kinase ABL1 (Homo sapiens) (P00519 whole entry): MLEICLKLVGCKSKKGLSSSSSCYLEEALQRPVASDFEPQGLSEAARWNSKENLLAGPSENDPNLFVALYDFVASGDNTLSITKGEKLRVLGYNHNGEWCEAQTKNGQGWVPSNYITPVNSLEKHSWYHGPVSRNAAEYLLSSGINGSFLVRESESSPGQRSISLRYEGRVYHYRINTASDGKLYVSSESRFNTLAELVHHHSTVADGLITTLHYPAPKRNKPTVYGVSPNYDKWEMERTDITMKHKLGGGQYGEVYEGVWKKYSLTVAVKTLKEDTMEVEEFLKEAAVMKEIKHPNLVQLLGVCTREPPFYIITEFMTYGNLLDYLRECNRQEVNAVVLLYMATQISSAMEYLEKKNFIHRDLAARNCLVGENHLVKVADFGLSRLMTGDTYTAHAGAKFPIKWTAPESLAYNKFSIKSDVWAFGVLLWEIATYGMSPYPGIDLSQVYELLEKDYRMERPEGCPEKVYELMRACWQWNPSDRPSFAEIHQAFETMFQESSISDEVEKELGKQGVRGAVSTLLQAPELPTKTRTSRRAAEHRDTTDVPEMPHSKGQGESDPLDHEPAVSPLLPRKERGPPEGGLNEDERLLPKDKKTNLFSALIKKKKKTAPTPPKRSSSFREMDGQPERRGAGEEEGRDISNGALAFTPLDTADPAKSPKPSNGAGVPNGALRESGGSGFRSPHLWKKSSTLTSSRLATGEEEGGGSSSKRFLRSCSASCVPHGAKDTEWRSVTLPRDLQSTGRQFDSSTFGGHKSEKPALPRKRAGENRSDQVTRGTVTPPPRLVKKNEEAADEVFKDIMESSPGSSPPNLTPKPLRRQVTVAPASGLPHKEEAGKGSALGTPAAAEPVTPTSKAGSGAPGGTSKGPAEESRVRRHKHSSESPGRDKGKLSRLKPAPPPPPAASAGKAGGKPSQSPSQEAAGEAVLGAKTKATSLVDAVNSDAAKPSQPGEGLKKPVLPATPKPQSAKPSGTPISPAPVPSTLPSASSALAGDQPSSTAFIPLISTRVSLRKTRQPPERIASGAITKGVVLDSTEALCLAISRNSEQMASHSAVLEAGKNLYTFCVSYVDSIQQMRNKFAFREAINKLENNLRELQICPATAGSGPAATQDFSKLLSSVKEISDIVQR

For `NCCOCCOCCOCCOCCOCCNC(=O)c1cccc(-c2cc(Nc3ccc(OC(F)(F)F)cc3)ncn2)c1`, which Activity [1] is on record?
Its Activity is “Active”.

And the Activity [2]?
The Activity was “Active”.

Which results are given for `FC(F)(F)Oc1ccc(Nc2cc(NCCN3CCOCC3)ncn2)cc1`?
IC50 [3]: 400 nM; IC50 [4]: > 40000 nM

Which Activity [5] does the source give for `Nc1ncnc2c1ncn2[C@@H]1O[C@H](COP(=O)(O)OP(=O)(O)OP(=O)(O)O)[C@@H](O)[C@H]1O` here?
Its Activity is “Active”.
